Screens (PubChem)
OXTR agonist = activates the human oxytocin receptor. CHO-OTR cells, Fluo-8 calcium fluorescence; normalized: DMSO 0%, oxytocin 100%. P30559. activation, % at 3 µM. hit rate 0.32% among 320,000;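 active = activation above the mean of all tested compounds plus 3 SD, cutoff set per screening run, cut at about 20% in these data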;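 note: peak over basal fluorescence ratio from a 100 s FLIPR kinetic read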
Target sequence (P30559 whole entry, looked up): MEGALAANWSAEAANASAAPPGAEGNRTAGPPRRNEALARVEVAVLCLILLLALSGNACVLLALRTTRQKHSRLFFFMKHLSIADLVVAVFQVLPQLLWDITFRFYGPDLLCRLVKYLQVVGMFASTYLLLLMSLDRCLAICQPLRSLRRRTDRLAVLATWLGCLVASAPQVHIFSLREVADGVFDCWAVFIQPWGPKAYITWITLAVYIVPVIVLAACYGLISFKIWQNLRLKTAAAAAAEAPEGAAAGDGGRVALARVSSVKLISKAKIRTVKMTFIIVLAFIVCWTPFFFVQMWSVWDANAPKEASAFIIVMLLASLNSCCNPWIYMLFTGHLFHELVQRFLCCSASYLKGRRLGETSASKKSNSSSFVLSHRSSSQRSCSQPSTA
V1R ag counter = V1a receptor agonism, counter-screen for OXTR agonists; activation, % at 3 µM; P37288; hit rate 0.25% among 320,000; CHO-V1R cells, Fluo-8 calcium fluorescence, agonist mode; 0% DMSO, 100% 3 nM vasopressin;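 active = activation above the mean activation of all tested compounds plus 3 SD, per screening run, cut at about 20% in these data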;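 note: signal is peak over basal fluorescence ratio across a 100 second FLIPR read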
OXTR potentiator = human OXTR potentiation; P30559; CHO-OTR cells, Fluo-8 calcium fluorescence, potentiator mode; 0% = oxytocin EC15, 100% = EC100; activation, % at 3 µM; hit rate 0.061% among 320,000; AID 2445;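 active = activation above that plate's cutoff, the mean activation of tested compounds plus 3 SD, cut at about 6.6% in these data, passing the limit was not always enough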;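 note: 100% uses oxytocin at 75 nM as the full agonist control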
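Material: human OTR in CHO cells. Compound: 3.0 µM, one dose. Timing: compound 6 min at room temperature before oxytocin, 100 s read. Evaluation: % activation of max/min ratio relative to oxytocin controls. Replication: single well per compound, singlicate. Signal: Fluo-8 calcium dye fluorescence.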
CHO parental Ca = counter-screen for OX1R antagonists: effect in parental CHO cells; parental CHO-K1, ATP-induced calcium, Fluo-8 fluorescence; inhibition, % at 5.6 µM; hit rate 0.63% among 330,000;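 active = inhibition above that plate's mean sample inhibition plus 3 SD, cut at about 26% in these data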;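 note: 0% = ATP-challenged DMSO wells and 100% = DMSO wells without ATP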
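Test system: parental CHO cells; detection: calcium-sensitive Fluo-8 fluorescence; evaluation: percent inhibition of calcium signal; also added: ATP as calcium-mobilizing challenge; repeats: one well per compound; control set: ATP-challenged DMSO wells low, unchallenged DMSO wells high; compound: single nominal dose of 5.6 µM per compound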
OX1R antag-1 = OX1R (human) antagonism; O43613; OX1R-expressing cells, FRET antagonist read-out; inhibition, % at 6.6 µM; hit rate 1.8% among 330,000; in the data active = inhibition mostly above about 38%, no sharp cut-off; inactive = mostly below about 40%;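 note: 0% = agonist challenge alone and 100% = reference antagonist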
OX1R antag-2 = blocks the human orexin 1 receptor | CHO/OX1R cells, Fluo-8 calcium fluorescence, orexin A | O43613 | inhibition, % at 5 µM | hit rate 0.43% among 330,000;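 active = inhibition above its plate's threshold, mean inhibition of all tested compounds on the plate plus 3 SD, cut at about 37% in these data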;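 note: 0% = orexin A challenge wells and 100% = SB-334867-A antagonist wells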
OX1R HTRF confirm = confirmation of human orexin 1 receptor antagonists, HTRF format; shares compounds with OX1R antag-1; OX1R-expressing cells, HTRF antagonist assay; inhibition, % at 6.6 µM; hit rate 49% among 1,800; in the data active = inhibition above about 55%;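 note: CHO cells expressing OX1R stimulated with orexin A at about EC80; 0% = agonist challenge alone and 100% = reference antagonist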
CHO-K1 HTRF cnt = counter-screen for OX1R antagonists: effect in parental CHO-K1 cells; shares compounds with OX1R antag-1; HTRF counterscreen; inhibition, % at 6.6 µM; hit rate 48% among 1,800; in the data active = inhibition above about 17%;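 note: 0% = agonist challenge with vehicle and 100% = vehicle alone without agonist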
* marks the source's active call; other numbers are inactive results; x = no result shown. Only some compounds are listed: those with a hit (about 2.6% of all), similar ones and a draw of the others.

SMILES	OXTR agonist	V1R ag counter	OXTR potentiator	CHO parental Ca	OX1R antag-1	OX1R antag-2	OX1R HTRF confirm	CHO-K1 HTRF cnt
O=C(c1ccc(F)cc1)N1CCN(C(=O)c2ccc([N+](=O)[O-])cc2)CC1	0.5	4.9	0.5	-6.0	85.8*	-23.3	44.3	34.5*
COC(=O)c1ccc(CSc2nc3ccccc3c(=O)n2CC(C)C)o1	-1.8	-0.9	-9.4	-33.4	16.3	-21.8	x	x
NS(=O)(=O)c1ccc(N/N=C/c2ccccc2C(=O)O)c([N+](=O)[O-])c1	-0.5	-1.0	-6.2	3.1	161.3*	-6.9	39.7	73.8*
Cc1ccccc1OCCn1cc(C(=S)N2CCCC2)c2ccccc21	0.5	-0.2	-7.6	-6.8	30.1	14.7	x	x
CCOC(=O)c1c(COC(=O)c2ccco2)nc2ccccc2[n+]1[O-]	1.0	-0.4	-2.6	-24.4	106.8*	-13.1	52.7	28.2*
O=C(Nc1ccccc1)N1CCN(c2nc(-c3ccccc3)ns2)CC1	10.1	12.4	-19.0	-0.8	8.4	-3.8	x	x
O=S(=O)(c1cccc2nsnc12)N1CCOCC1	0.9	0.6	-9.5	-14.7	92.0*	-9.1	49.9	38.2*
CN(C(=O)COC(=O)/C=C/c1cccc([N+](=O)[O-])c1)C1CCS(=O)(=O)C1 (stereo not given)	1.4	0.5	-4.6	-10.7	90.2*	-18.3	40.9	43.0*
CCC1(C)N=c2c(c(=O)n(C)c(=O)n2C)=NO1 (stereo not given)	-0.8	-0.7	-12.6	-4.8	123.4*	3.5	20.7	25.6*
COc1ccc(-c2nn(CCC(=O)O)cc2/C=C2\SC(N)=NC2=O)cc1	0.8	0.3	1.0	-0.4	77.2*	22.1	41.3	31.4*
CCc1nc2ccccc2n(CC)c1=O	0.4	0.1	-10.2	2.3	21.4	-14.1	x	x
O=C(N/N=C/c1ccncc1)c1cc([N+](=O)[O-])cc([N+](=O)[O-])c1	-0.8	0.5	-7.6	-8.4	85.5*	-20.3	50.0	74.5*
COC(=O)[C@H]1C[C@@H]1[C@H](NS(=O)(=O)c1ccc2ccccc2c1)c1ccccc1	-2.1	-0.6	-13.8	-31.9	79.1*	-5.8	36.0	3.4
Oc1ccccc1Nc1nc(NCc2ccco2)c2ccccc2n1	5.9	3.8	-8.6	1.9	25.8	-13.8	x	x
CCN1CCN(C(=O)/C=C/c2ccc([N+](=O)[O-])cc2)CC1	-0.3	-0.1	0.7	-0.7	97.1*	-4.3	44.2	58.6*
CC1(c2ccc(Cl)cc2Cl)NC(=O)N(CC(=O)Nc2ccc3[nH]c(=O)[nH]c3c2)C1=O (stereo not given)	1.1	-0.3	-11.5	0.0	5.7	-7.8	x	x
Cc1ccc(N2CC(C(=O)OCC(=O)c3ccc([N+](=O)[O-])cc3)CC2=O)cc1 (stereo not given)	1.8	1.8	-5.8	-2.9	28.0	4.5	x	x
O=C(NN=C1CCCC1)c1sc2ccccc2c1Cl	-0.9	-0.4	-8.9	8.8	37.6	-10.7	x	x
COc1ccc(-c2nn3c(-c4ccccc4)nnc3s2)cc1	-2.3	-0.6	-2.0	-7.3	87.0*	19.6	88.1*	13.2
CN(C(=O)c1cccs1)c1ccc(OCC(=O)Nc2ccc(C(=O)O)cc2)cc1	0.6	0.8	-0.9	-9.3	2.0	-8.0	x	x
O=C(CSc1ccc(-c2cccs2)nn1)c1cccs1	0.0	-1.0	-0.9	-19.8	111.3*	20.5	95.3*	6.3
O=C1COc2ccc(S(=O)(=O)N3CCN(c4cccc(C(F)(F)F)c4)CC3)cc2N1	0.4	1.0	-12.5	-3.4	3.8	-3.4	x	x
CN(C)C(=O)c1cc2cc([N+](=O)[O-])ccc2s1	-0.3	2.6	-19.8	4.7	119.8*	-6.7	38.8	32.7*
COc1ccc(CN(CC(=O)NCCc2ccccc2)C(=O)CCC(=O)Nc2cc(C)ccn2)cc1	1.0	1.9	-5.2	-35.6	8.0	-18.1	x	x
Cc1ccc(CNC(=O)c2ccc([N+](=O)[O-])o2)cc1	-0.3	2.5	-5.9	0.5	78.3*	-20.2	22.9	33.4*
